OX1R antag-1 = blocks the human orexin 1 receptor; CHO/OX1R cells, Fluo-8 calcium fluorescence, orexin A; 0.43% of 330,000 active; AID 434989; inhibition, % at 5 µM; O43613;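 active = inhibition above its plate's threshold, mean inhibition of all tested compounds on the plate plus 3 SD, cut at about 37% in these data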;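 note: 0% = orexin A challenge wells and 100% = SB-334867-A antagonist wells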
Target sequence (O43613 whole entry, looked up): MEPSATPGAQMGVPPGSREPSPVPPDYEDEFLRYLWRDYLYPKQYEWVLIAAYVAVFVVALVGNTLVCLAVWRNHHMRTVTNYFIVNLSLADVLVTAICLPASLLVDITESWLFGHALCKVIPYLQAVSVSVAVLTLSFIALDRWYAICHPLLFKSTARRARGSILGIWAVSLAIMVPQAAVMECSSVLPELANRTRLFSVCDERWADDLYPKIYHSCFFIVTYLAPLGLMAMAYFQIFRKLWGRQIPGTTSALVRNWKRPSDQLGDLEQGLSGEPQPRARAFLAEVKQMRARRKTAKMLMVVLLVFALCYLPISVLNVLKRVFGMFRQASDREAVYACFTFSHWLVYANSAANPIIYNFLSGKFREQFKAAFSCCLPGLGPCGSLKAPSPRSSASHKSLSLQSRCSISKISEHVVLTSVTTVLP
CHO parental Ca = signal in parental CHO cells, OX1R antagonist counter-screen; parental CHO-K1, ATP-induced calcium, Fluo-8 fluorescence; 0.63% of 330,000 active; inhibition, % at 5.6 µM;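 active = inhibition above that plate's mean sample inhibition plus 3 SD, cut at about 26% in these data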;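 note: 0% = ATP-challenged DMSO wells and 100% = DMSO wells without ATP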
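Assay system: untransfected parental CHO cell line. Also added: ATP agonist challenge. Dosing: one dose, 5.6 µM nominal. Measured by: Fluo-8 fluorescence. Read-out: % inhibition. Benchmarks: ATP wells versus no-ATP DMSO wells. Repeats: no replicates.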
GPR7 antagonist = blocks human GPR7 receptor signaling | P48145 | GPR7-expressing cells, fluorescence antagonist assay | inhibition, % at 4.4 µM | 1.1% of 290,000 active | AID 1861; in the data active = inhibition above about 16%, passing the limit was not always enough;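 note: cells stimulated with the agonist NPW; 0% = agonist with vehicle and 100% = vehicle without agonist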
zfTRPN1 agonist = activates the zebrafish TRPN1 channel | HEK293 zebrafish TRPN1-YFP, Fluo-8 calcium fluorescence; 100% = response to 87 µM carbachol | activation, % at 3 µM | 0.18% of 220,000 active;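 active = activation above its plate's cutoff, the mean activation of test wells on that plate plus 3 SD, cut at about 19% in these data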;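 note: 0% = DMSO alone and 100% = 87 µM carbachol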
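Material: zebrafish TRPN1-YFP in HEK293 cells. Doses: one dose of 3 µM, 0.3% DMSO. Incubation: dye 1 h 37 °C plus 30 min RT. Measured by: intracellular calcium fluorescence with Fluo-8.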
OX1R antag-2 = blocks the human orexin 1 receptor; AID 485270; OX1R-expressing cells, FRET antagonist read-out; inhibition, % at 6.6 µM; 1.8% of 330,000 active; O43613; in the data active = inhibition mostly above about 38%, no sharp cut-off; inactive = mostly below about 40%;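 note: 0% = agonist challenge alone and 100% = reference antagonist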
TRPML3 agonist = agonists of human TRPML3 channel; Q8TDD5; HEK293 TRPML3-YFP, Fluo-8 calcium fluorescence; 100% = the carbachol control signal; activation, % at 3 µM; 0.29% of 220,000 active; AID 1448;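 active = activation above its plate's cutoff, the mean activation of the plate's test wells plus 3 SD, cut at about 12% in these data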;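 note: 0% = DMSO only wells and 100% = carbachol wells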
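system = HEK293 cells stably carrying human TRPML3-YFP | doses = one concentration, 3 µM nominal, 0.3% DMSO | timing = dye loading 1 h 37 °C then 30 min ambient, 125 s read | detection = Fluo-8 calcium dye fluorescence, ex 470-495, em 515-575 nm | benchmarks = high control carbachol 87 µM, low control DMSO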
* marks the source's active call; other numbers are inactive results; nt = no result shown. Hits are enriched below; roughly 3.2% of the tested compounds scored in any of these assays.

SMILES	OX1R antag-1	CHO parental Ca	GPR7 antagonist	zfTRPN1 agonist	OX1R antag-2	TRPML3 agonist
O=C(Nc1ccc(Cl)c(Cl)c1)Nc1ccccc1NS(=O)(=O)c1cccs1	2	35*	-7	1	66	0
O=C(NCCCn1ccnc1)c1ccc(Cl)cc1[N+](=O)[O-]	-12	-10	-17	0	32	0
Cc1ccc(-c2nnc(Nc3ccc(O)cc3)c3ccccc23)cc1S(=O)(=O)NCCO	nt	nt	-4	nt	nt	nt
COc1ccccc1C(=O)NCCC(=O)Nc1cccc(S(=O)(=O)N2CCCC2)c1	-15	-15	nt	nt	0	nt
CSc1ccc(/C=N/n2c(COc3ccccc3)n[nH]c2=S)cc1	-24	-2	-5	nt	-13	nt
CC(=O)c1c(C)[nH]c(C(=O)CSc2nnc(C)s2)c1C	-14	-9	-10	4	27	0
CCOC(=O)C1C(=O)C=C(/C=C/c2ccc(N(C)C)cc2)CC1c1ccccc1 (centres undefined)	40	41*	0	5	28	5
O=C(NCc1ccco1)C(Cc1ccccc1)NS(=O)(=O)c1cccc2nsnc12 (centres undefined)	-18	-21	-9	-1	51*	0
COc1ccc(N(C)S(=O)(=O)c2cccc3cccnc23)c(OC)c1	-9	0	-1	2	22	1
Cc1ccccc1NC(=O)C(=O)NCC1CCCN1S(=O)(=O)c1cccs1 (centres undefined)	-7	-15	nt	nt	34*	nt
COc1cccc(Nc2c([N+](=O)[O-])cncc2[N+](=O)[O-])c1	-10	-7	0	nt	76*	nt
COC(=O)/C(=C(/F)Sc1cc(C)c(O)c(C)c1)C(F)(F)F	13	33*	4	-2	18	0
Cc1ccc([C@@H]2CC=C(C(=O)O)[C@H](c3ccc(Cl)cc3)N2S(=O)(=O)c2ccccc2C)cc1	33	-6	nt	nt	49*	nt
Clc1cccc(CSc2nnc(-c3ccccn3)n2Cc2ccco2)c1	11	-9	21*	-2	23	-1
Cc1ccc(S(=O)(=O)NC(C)(C)CSc2nnc(Nc3ccccc3)s2)cc1	50*	53*	-1	1	39	0
CC12CCC(C(=O)N(CC(O)CN3CCN(Cc4ccccc4)CC3)C1=O)C2(C)C (centres undefined)	-13	4	3	-1	1	1
COc1cccc(-c2ocnc2C(=O)Nc2ccc(N3CCOCC3)cc2N2CCOCC2)c1	-11	-4	-7	nt	6	nt
O=C(/C(=C/c1ccc(Cl)cc1)c1nc2ccccc2[nH]1)c1cccs1	26	-4	25*	-1	16	1
C=CCOc1cccc(C(=O)Nc2ncn[nH]2)c1	-9	12	-11	nt	9	nt
COc1ccc(CCN(C)C(=O)c2cc(-c3ccccc3)nc3ccc(C)cc23)cc1OC	-11	-22	-2	nt	70*	nt
COc1ccc(/C=C(\NC(=O)c2ccccc2Cl)C(=O)NCCCC(=O)O)cc1	nt	nt	3	1	nt	1
COc1ccc(/C=C2\SC(=N)N(c3nccs3)C2=O)cc1OC	28	26*	-8	0	73*	0
COC(=O)CSc1nc2ccc(C)cc2[nH]1	0	2	-6	0	-2	1
CCn1c(CNc2cccc(Cl)c2)nnc1SCc1ccccc1	-1	-25	19*	6	4	1
CC(=O)c1cccc(NC(=O)c2cc(S(=O)(=O)N3CCOCC3)cs2)c1	-28	-8	-7	nt	2	nt
SMILES	OX1R antag-1	CHO parental Ca	GPR7 antagonist	zfTRPN1 agonist	OX1R antag-2	TRPML3 agonist
CC(C)n1c(=N)c(C(=O)NCCc2ccccc2)cc2c(=O)n3ccccc3nc21	-16	-18	5	0	55*	-1
CCOc1ccccc1N(CC(=O)NCCSc1ccccn1)S(=O)(=O)c1ccc(C)cc1	-13	-32	-2	nt	42*	nt
COC(=O)CCSc1cc(NCCOC(C)=O)c([N+](=O)[O-])c2nonc12	-5	2	-2	0	53*	0
Cc1ccc(S(=O)(=O)N2[C@@H](c3ccc(F)cc3)C(C(=O)O)=CC[C@H]2c2ccc(Cl)cc2)cc1	-2	-10	nt	nt	46	nt
CS(=O)(=O)c1nc(S(=O)(=O)c2ccc(Cl)cc2)c(NCCCn2ccnc2)s1	-11	-22	-8	nt	5	nt
CCCCn1c(=NC(=O)c2cccnc2)c(C(=O)OCC)cc2c(=O)n3ccccc3nc21	nt	nt	-10	1	nt	0
Nc1[nH]c(=S)[nH]c(=O)c1-c1ccccc1	-9	-1	-17	1	12	0
